Platelet DG rel = platelet dense granule release activity; human platelet-rich plasma, SFLLRN dense granule ATP release, luminescence; inhibition, %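 (compounds screened at 7.5 µM in platelet-rich plasma)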; 0.22% of 300,000 active;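 active means mean replicate score, as percent of positive control, at or above 50; inconclusive means mean below 50 but at least one replicate at or above 50; inactive means mean and every replicate below 50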
SENP1 FRET inh = SENP1 (human) catalytic domain inhibition | AID 624204 | 0.21% of 360,000 active | recombinant SENP1 catalytic domain, CyPet-SUMO1-YPet FRET cleavage | inhibition, % at 10 µM;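 active means inhibition at least 30% at 10 µM, raw YFP signal under a set limit, fluorescence ratio 0.5 to 1.5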;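 further: 0% = enzyme with DMSO and 100% = no enzyme wells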
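Material: hSENP1 catalytic domain, recombinant; medium: Tris pH 8 with BME, BSA, NP40 and catalase; compound: single concentration of 10 µM compound, 0.5% DMSO final; technique: FRET read of cyan and yellow fluorescence; timing: 50 min enzyme reaction, room temperature, light-protected; reagent: SFCypet-SUMO1-SFYpet substrate at 25 nM; control set: no-enzyme low, enzyme-DMSO high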
SENP8 block-1 = SENP8 protease inhibition | purified SENP8, Z-RLRGG-aminoluciferin cleavage, luminescence | Q96LD8 | 1.2% of 330,000 active | inhibition, % at 10 µM; in the data active means inhibition above about 50%
SENP7 block = SENP7 protease inhibition; recombinant SENP7, Z-RLRGG-aminoluciferin luminescence, 40 min; 1.5% of 330,000 active; AID 434973; inhibition, % at 5 µM;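 active means inhibition above about 50% at the single test dose, limit read from the data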;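 further: plate controls were DMSO with enzyme for no effect and no enzyme buffer wells for full effect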
SENP6 inh = SENP6 protease inhibition; 1.8% of 330,000 active; Q9GZR1; inhibition, % at 10 µM; Recombinant SENP6 catalytic domain, aminoluciferin luminescence;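 active means inhibition above about 50% at the single tested dose, limit read from the data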;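 further: plate controls were DMSO wells with enzyme for no effect and DMSO wells lacking enzyme for full effect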
Target sequence (Q9GZR1 628-1112 limits assumed): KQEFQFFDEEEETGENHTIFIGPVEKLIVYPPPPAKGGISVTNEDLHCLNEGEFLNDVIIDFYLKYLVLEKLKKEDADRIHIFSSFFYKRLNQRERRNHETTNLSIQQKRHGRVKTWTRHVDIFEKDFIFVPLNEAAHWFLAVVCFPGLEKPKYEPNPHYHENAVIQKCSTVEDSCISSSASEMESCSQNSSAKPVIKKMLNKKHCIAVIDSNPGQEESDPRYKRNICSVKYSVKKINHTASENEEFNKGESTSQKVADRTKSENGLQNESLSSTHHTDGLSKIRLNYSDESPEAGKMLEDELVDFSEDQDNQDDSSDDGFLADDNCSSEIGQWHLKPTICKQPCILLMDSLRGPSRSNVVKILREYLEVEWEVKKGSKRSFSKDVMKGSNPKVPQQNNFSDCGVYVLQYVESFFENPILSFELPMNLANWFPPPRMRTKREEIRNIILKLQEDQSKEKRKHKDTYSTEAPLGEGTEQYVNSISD
SENP8 block-2 = blocks human SENP8 cleavage of Nedd8 substrate. Q96LD8. recombinant SENP8, Nedd8 substrate fluorescence. inhibition, % at 20 µM. 0.64% of 360,000 active; in the data active means inhibition mostly above about 40%, no sharp cut-off; inactive means mostly below about 27%
SENP8 conf = confirmation of human SENP8 protease inhibitors | shares compounds with SENP7 block | Recombinant SENP8, Z-RLRGG-aminoluciferin luminescence, 60 min | inhibition, % at 12.5 µM | 40% of 6,200 active;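 active means mean inhibition across replicates above about 50%, limit read from the data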
SENP6 conf = confirmation of human SENP6 protease inhibitors. shares compounds with SENP7 block. recombinant SENP6, Z-RLRGG-aminoluciferin luminescence. inhibition, % at 12.5 µM. 58% of 6,200 active. AID 488915
SENP7 conf = confirmation of human SENP7 protease inhibitors; recombinant SENP7, Z-RLRGG-aminoluciferin luminescence, 40 min; inhibition, % at 12.5 µM; shares compounds with SENP7 block; 69% of 6,200 active; AID 488917
Casp3 select = inhibits human caspase-3 in SENP selectivity test | inhibition, % at 12.5 µM | purified caspase-3, Z-DEVD-aminoluciferin luminescence, 60 min | AID 488918 | shares compounds with SENP7 block | 60% of 6,200 active;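 active means mean inhibition above about 50%, limit read from the data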;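 further: plate controls were enzyme with DMSO for no effect and wells without caspase-3 for full effect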
SENP luc ctr = luminescence interference (SENP counter-screen) | shares compounds with SENP7 block | Pre-incubated SENP8/Z-RLRGG-aminoluciferin, luciferase luminescence interference | inhibition, % at 12.5 µM | 39% of 6,200 active;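 active means mean inhibition above about 50% when retested at one dose, limit read from the data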;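 further: plate controls were DMSO wells with completed reaction for no effect and substrate without enzyme for full effect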
An asterisk follows results filed as active; ? = inconclusive; nt = no result shown. Shown are actives, neighbours in structure and some others; about 2.6% of the full set was active somewhere.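 How the source made its calls, unless noted: active means mean inhibition above about 50% in the one-dose retest (limit read from the data); inactive means the rest.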

SMILES	Platelet DG rel	SENP1 FRET inh	SENP8 block-1	SENP7 block	SENP6 inh	SENP8 block-2	SENP8 conf	SENP6 conf	SENP7 conf	Casp3 select	SENP luc ctr
Cc1csc2nc(CNC(=O)CCC(=O)O)cn12	-7	1	-3	-7	2	0	nt	nt	nt	nt	nt
CCOc1ccccc1NC(=O)C1CCN(c2ccc(S(=O)(=O)N3CCCC3)cc2)CC1	2	1	7	-3	1	-4	nt	nt	nt	nt	nt
Cc1ccccc1N1Cc2ccccc2C1=O	nt	1	nt	nt	nt	10	nt	nt	nt	nt	nt
COc1ccc(S(=O)(=O)N2CCC(C(=O)N(C)Cc3ccc(C)o3)CC2)cc1OC	nt	-1	6	0	-17	0	nt	nt	nt	nt	nt
Cc1ccc(Cl)cc1NC(=O)CN1CCN(S(=O)(=O)N2CCC(C)CC2)CC1	6	0	-2	-3	9	13	nt	nt	nt	nt	nt
CN(Cc1ccccc1)C(=O)[C@@H]1CCCN1C(=O)[C@@H]1CCCN1C(=O)c1ccccc1	nt	-2	nt	nt	nt	13	nt	nt	nt	nt	nt
N/C(=N\OC(=O)c1ccccc1Cl)c1ccccc1	40	2	95*	98*	94*	12	97*	99*	103*	97*	96*
COc1cc(/C=C2\C(=O)N(c3ccc(S(N)(=O)=O)cc3)N=C2C)ccc1OC(=O)c1ccco1	-3	7	26	70*	76*	57*	12	35	-2	5	-1
C(=NN=C1c2ccccc2-c2ccccc21)c1c[nH]c2ccccc12	nt	-1	nt	nt	nt	38	nt	nt	nt	nt	nt
O=C(/C=C/c1ccc2c(c1)OCCCO2)c1ccccc1O	30	2	81*	84*	88*	22	91*	93*	92*	57*	26
CCOc1ccc(-n2cc(-c3ccc(OC)c(OC)c3)[nH]c2=S)cc1	3	0	53*	-1	73*	0	7	46	36	23	12
COc1ccc(Br)c(Cn2c(C)c(C(=O)NCc3ccc(F)cc3)sc2=O)c1	nt	-1	nt	nt	nt	6	nt	nt	nt	nt	nt
Fc1ccc(Oc2ccnc(Cl)n2)c(Cl)c1	-2	nt	-8	6	2	nt	nt	nt	nt	nt	nt
COc1ccc(C(=O)CN2C(=O)NC3(CCCCCC3)C2=O)cc1	3	-4	-8	8	-15	-2	nt	nt	nt	nt	nt
COc1ccccc1/C=N/Nc1cc(N(C)C)nc(N(C)C)n1	14	-7	22	49	38	-74	nt	nt	nt	nt	nt
COC(=O)C(CC(=O)c1cccc(OC)c1)c1ccc(F)cc1 (stereo not drawn)	3	3	3	4	9	10	nt	nt	nt	nt	nt
O=Nc1c2nc3ccccc3n(O)c-2c2ccccc12	0	8	30	28	50*	-53	12	15	37	53*	13
CCC(=O)Nc1cc2nn(-c3ccc(C)cc3)nc2cc1C	1	2	4	51*	-14	-404	11	7	11	8	-2
Brc1ccc(-c2nnc(-c3ccccc3Br)o2)cc1	0	1	70*	74*	64*	3	18	18	25	28	15
C=CCn1c(CSc2nc3ccccc3s2)nnc1SCC(=O)NCCN1CCOCC1	0	1	-2	-5	0	11	nt	nt	nt	nt	nt
Cc1ccccc1-c1nc(-c2ccc(Br)o2)no1	1	-2	58*	67*	72*	14	22	64*	86*	45	38
COc1ccc(CC(=O)N2CCN(C(=O)Cc3ccc(OC)cc3)CC2)cc1	-2	1	-8	0	-4	-17	nt	nt	nt	nt	nt
O=C(NNc1nc2ccccc2o1)c1ccccc1	3	2	53*	0	64*	2	16	69*	48	71*	44
O=C(CCCCCN1C(=O)[C@@H]2Cc3ccccc3CN2C1=O)Nc1cccc(F)c1	6	3	-2	4	-27	0	nt	nt	nt	nt	nt
O=C1CCCC(=NNC(=O)c2cc3ccccc3cc2O)C1	nt	-26	89*	88*	90*	-192	89*	92*	101*	93*	88*
SMILES	Platelet DG rel	SENP1 FRET inh	SENP8 block-1	SENP7 block	SENP6 inh	SENP8 block-2	SENP8 conf	SENP6 conf	SENP7 conf	Casp3 select	SENP luc ctr
O=C1Nc2ccccc2CN2C(=O)c3cc(Cl)ccc3NC(=O)C12 (stereo not drawn)	nt	2	nt	nt	nt	19	nt	nt	nt	nt	nt
COc1cccc(NC(=O)c2ccc3nc(C)sc3c2)c1	12	1	72*	89*	91*	16	80*	81*	95*	87*	84*
Cc1ccc(/C=C/C(=O)c2ccccc2O)cc1	10	1	45	17	6	12	nt	nt	nt	nt	nt
O=C(Nc1ccc(-c2noc(CCc3ccccc3)n2)cc1)c1ccco1	17	-5	55*	60*	78*	-10	68*	71*	90*	53*	10
O=C(O)CCc1ccc(-c2ccc(Br)cc2)o1	-1	-3	10	-6	38	-4	nt	nt	nt	nt	nt
Cc1cccn2cc(-c3c[nH]c4ccccc34)nc12	14	-16	-3	-7	-37	-400	nt	nt	nt	nt	nt
O=C1C(Cl)=C(N2CCCCC2)C(=O)C(Cl)=C1c1cnc(N2CCCCC2)s1	10	-22	11	8	12	-19	nt	nt	nt	nt	nt
O=C(O)c1ccc2nc(-c3ccccc3)sc2c1	9	3	94*	100*	98*	-8	98*	99*	102*	96*	98*
COC(=O)/C=C1/S/C(=N/NC(=O)c2ccc(OC)cc2)NC1=O	2	4	-7	5	-9	13	nt	nt	nt	nt	nt
C#CCNC(=O)c1ccc(OCc2ccccc2)cc1Cl	-30	-1	63*	64*	75*	11	70*	67*	87*	80*	69*
O=C(/C=C\Nc1ccc2c(c1)OCO2)c1ccc2c(c1)OCO2	18	-24	30	86*	-7	-51	10	15	-2	10	-1
CCOC(=O)/C=C(\C)N1N=C(c2ccccc2)CC1c1ccccc1 (stereo not drawn)	13	-89	21	21	52*	-98	9	35	75*	29	28
CCc1ccc(NSc2ccccc2[N+](=O)[O-])cc1	9	1	2	56*	-15	26	7	8	-7	0	1

Bioassay records from PubChem BioAssay.
